Assay results pooled from the literature.
Lines come from different studies, so protocols differ.
Target: Protein kinase C theta type (PRKCQ, Homo sapiens, UniProt Q04759)

SMILES	read-out	action	technique	concentration	quantity	result
N#CC1(c2ccccn2)CCN(Cc2cc(C(=O)O)c(=O)n3ccccc23)CC1	cell-free assay	–	competition with immobilised ligand	1 µM	remaining binding	96%
CC(C)(C)c1cc(C=C(C#N)C#N)cc(Br)c1O	enzyme activity	inhibitor	–	0.5 µM	remaining activity	98%
Cn1cc(-c2cccc(N3CCc4c(sc5c4CC(C)(C)C5)C3=O)c2CO)cc(Nc2ccncn2)c1=O	enzyme activity	inhibitor	–	1 µM	inhibition	-5%
O=c1[nH]c2ccccc2n1C1CCN(Cc2ccc(-c3[nH]c4cc5ncnc5cc4nc3-c3ccccc3)cc2)CC1	cell-free assay	–	–	0.5 µM	remaining signal	96.4%
C#Cc1n[nH]c2c(-c3cn(C(C)c4ccccn4)c(=O)[nH]c3=O)cc(F)cc12 (stereo not shown)	enzyme activity	inhibitor	–	1 µM	inhibition	1.2%
Cc1nn(C)cc1-c1nc2c(N3CCN(Cc4ccc(Cl)cc4)CC3)c(Cl)cnc2[nH]1	binding	–	competition with immobilised ligand	1 µM	remaining binding	100%
Cn1cncc1[C@@](O)(COc1ccc(C#N)cc1-c1ccc(OC(F)(F)F)cc1)c1ccc(C#N)cc1	cell-free assay	–	competition with immobilised ligand	1 µM	remaining binding	100%
COc1ncccc1-c1cnn2ccc(N3CCN(C(=O)OC(C)C)CC3)nc12	binding	–	competition with immobilised ligand	1 µM	remaining binding	100%
Cn1cc(-c2cc(F)cc(N3CCn4c(cc5c4CCCC5)C3=O)c2CO)cc(Nc2ccc(N3CCN(C4COC4)CC3)cn2)c1=O	enzyme activity	inhibitor	–	0.1 µM	inhibition	0%
Nc1ncc(-c2nc(N3CCOCC3)nc(N3CCOCC3)n2)c(C(F)F)n1	cell-free assay	–	competition with immobilised ligand	10 µM	remaining binding	37%
